Screening results as filed in PubChem.
The sample as a whole holds a higher share of hits than the screen did.
Lmaj promast – Leishmania major promastigote growth inhibition. Leishmania major promastigotes, resazurin fluorescence viability. inhibition, % at 10 µM. actives 9% (n = 200,000);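 also: promastigotes grown with compound for 44 hours at 28 °C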
G6PDH CS – counter-screen for G6PDH assay hits: L. mesenteroides G6PDH inhibition; Purified L. mesenteroides G6PDH, diaphorase/resazurin coupled fluorescence, 45 min; inhibition, % at 5 µM; actives 0.12% (n = 200,000); AID 1020
DTT redox prof – compounds producing H2O2 with reducing agent – biochemical, NIH compound library profiling, artefact control for MLSCN library redox annotation, primary screen. DTT-dependent redox cycling H2O2, phenol red/HRP absorbance; 100% = 100 µM peroxide control, 0% = buffer. activation, % at 10 µM. actives 0.03% (n = 200,000);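 active = activation of at least 50% relative to the plate's high and low controls in the primary single-dose screen; inactive = activation below 50%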;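 also: compound incubated with DTT at 0.8 mM final as the reducing agent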
PfGluPho inh – PfG6PD (Plasmodium falciparum) enzyme inhibition; PfGluPho enzyme, NADPH resazurin-diaphorase fluorescence; inhibition, % at 20 µM; actives 0.78% (n = 350,000);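 active = inhibition reaching at least a set limit at 20 µM in the primary screen, cut at about 59% in these data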;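 also: 0% = DMSO wells with substrate and 100% = DMSO wells lacking glucose-6-phosphate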
Diaph inh CS – counter-screen for diaphorase-based assays: diaphorase inhibitors and chemical oxidizers; diaphorase resazurin-to-resorufin fluorescence, NADH, 16 min; bacterial (C. kluyveri) enzyme, not human; inhibition, % at 20 µM; actives 0.69% (n = 190,000);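 active = primary screen inhibition at 20 µM above a set limit, cut at about 50% in these data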;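 also: plate controls were DMSO with full reaction for no effect and wells lacking NADH for full effect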
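Assay system – diaphorase enzyme from Clostridium kluyveri · Amount – diaphorase 0.14 U/mL (working solution) · Times – reaction incubation of 16 min at room temperature · Controls – No-NADH positive control and DMSO neutral control · Signal – resorufin fluorescence 544/590 nm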
Diaphorase act – activates diaphorase or chemically reduces, flagging diaphorase assay artifacts; Diaphorase/resazurin coupled assay, resorufin fluorescence, 16 min; hits give high values; 1 = vehicle wells, 0 = NADH-free wells; activation factor at 20 µM; AID 1229; actives 0.005% (n = 190,000);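 active = diaphorase activity raised at least twofold by the compound at 20 µM; inactive = activation factor below 2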
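Test system: Clostridium kluyveri diaphorase, purified enzyme; input: enzyme 0.07 U/mL final; buffer or medium: 50 mM HEPES pH 7.4 with 4.542 mM MgCl2, 0.005% Tween 20; also added: 0.114 mM NADH and 0.1 mM resazurin, final amounts; schedule: 16 min enzyme reaction, ambient temperature; technique: fluorescence of resorufin, 544 nm excitation, 590 nm emission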
Lmaj promast 1uM – inhibitors of Leishmania major promastigote growth, repeat at 1 uM; actives 13% (n = 1,100); inhibition, % at 1 µM; shares compounds with Lmaj promast; L. major promastigote growth, resazurin fluorescence, 48 h;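 active = inhibition above about 50% in both repeat tests, limit read from the data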
The depositor's hits bear a star; . = no result given. Rule as the data show it, unless noted: active = inhibition above about 50%; inactive = the rest.

SMILES	Lmaj promast	G6PDH CS	DTT redox prof	PfGluPho inh	Diaph inh CS	Diaphorase act	Lmaj promast 1uM
CCOC(=O)c1oc2cccc(OCC(O)CNC(C)C)c2c1C (stereo not given)	101*	8	0	5	-4	1	-11
COc1ccccc1NC(=O)Cn1nc(-c2ccc(Cl)cc2)c2ccccc2c1=O	68*	2	0	6	6	0.9	10
COC(=O)c1ccccc1NC(=O)N1CCN(Cc2ccco2)CC1	-4	-3	1	5	-2	1	.
CN(c1ccccc1)S(=O)(=O)c1ccc(C(=O)Nc2nnc(-c3ccco3)o2)cc1	10	3	0	-11	27	0.7	.
O=S(=O)(NCC(c1ccc2c(c1)OCO2)N1CCN(c2ccccc2)CC1)c1ccccc1 (stereo not given)	.	.	.	8	.	.	.
CCc1cc2c(nc1CC)CCN(CC/C(C)=N/OC[C@H]1O[C@H](c3ccccc3)C=C[C@@H]1Oc1ccc(OC)cc1)C2	67*	16	4	.	13	0.9	-4
O=C(C1CCCCN1S(=O)(=O)c1ccccc1[N+](=O)[O-])N1CCCCC1 (stereo not given)	-2	14	-1	-8	26	0.7	.
Cc1nn(C(C)(C)C)c(OC(=O)C2CCCC2)c1S(=O)(=O)c1ccccc1	62*	-1	-1	7	14	0.9	0
O=C(CCCn1c(=O)c2ccccc2n(CC(=O)N2CCN(c3ccccc3)CC2)c1=O)NCc1ccco1	8	3	-1	-6	8	0.9	.
O=C(Cc1ccccc1)Nc1cc(C(=O)c2ccccc2)ccc1N1CCOCC1	97*	2	1	7	13	0.9	-4
Cc1ccccc1Cn1nnc(C(=O)Nc2cccc(C)c2C)c1N	95*	13	3	3	15	0.8	-15
Nc1n[nH]c(-c2ccccc2[N+](=O)[O-])n1	60*	-3	0	-4	8	0.9	-4
Cn1c(C(=O)N2CCc3ccccc3C2)cc2c(=O)n3ccccc3nc21	97*	8	0	-7	29	0.7	-9
Clc1ccc(-c2nnc(Sc3nc4ccccc4o3)c3ccccc23)cc1	90*	-1	-5	3	-3	1	7
CC1CCC2(CC1)NC(=O)N(CC(=O)NC(=O)Nc1ccc3c(c1)OCCO3)C2=O (stereo not given)	.	.	.	-9	.	.	.
COc1cccc(C2C(C(=O)c3ccco3)=C(O)C(=O)N2CCN(C)C)c1OC (stereo not given)	62*	13	0	12	11	0.9	-8
Cc1ccc(-c2cc(C(F)F)n3ncc(C(=O)N4CCCCC4c4cccnc4)c3n2)cc1 (stereo not given)	95*	19	1	11	10	0.9	15
Cc1ccc(Oc2ccc(S(=O)(=O)N3CCOCC3)cc2C(N)=O)c(-n2nc3ccccc3n2)c1	54*	-3	3	7	13	0.9	-8
CC(=O)O[C@]1(C(C)=O)CC[C@H]2[C@@H]3C[C@H](C)C4=CC(=O)CC[C@]4(C)[C@H]3CC[C@@]21C	76*	15	0	0	17	0.8	-2
N#C/C(=C\Nc1ccccc1O)c1nc2ccccc2o1	79*	-25	-1	-5	12	0.9	-78
O=C(O)c1cccnc1Sc1ccccc1	56*	14	0	-9	-8	1.1	-13
COc1ccccc1NC(=O)CN1CCC(C(=O)c2ccc(F)cc2)CC1	71*	8	3	-4	11	0.9	-12
COCCN(C(=S)Nc1ccc(OC)c(Cl)c1)C1CCN(C(C)C)CC1	8	5	0	28	5	0.9	.
CC(C)c1nc(N2CCN(C(=O)c3ccco3)CC2)c(C#N)c2c1COC(C)(C)C2	.	.	.	-1	.	.	.
CC(C)c1nc(SCC(=O)Nc2nc3c(s2)CCCC3)c2ccccc2n1	5	-24	2	11	23	0.8	.
SMILES	Lmaj promast	G6PDH CS	DTT redox prof	PfGluPho inh	Diaph inh CS	Diaphorase act	Lmaj promast 1uM
CCN(C[C@H]1N[C@@](C)(C(=O)OC)[C@H]2C(=O)N(C)C(=O)[C@@H]12)C(=O)Nc1ccc(C(F)(F)F)cc1	.	.	.	1	.	.	.
COc1ccc(N(C)C(=O)c2cc3c(s2)-c2c(C)cccc2OC3)c(OC)c1	.	.	.	30	.	.	.
CCn1c(O)c(N=N)c2ccccc21	-6	-1	0	12	12	0.9	.
CC1(C)CC2(CC(c3cccs3)c3cc(Cl)c(O)cc3O2)NC(=S)N1 (stereo not given)	92*	7	-4	9	23	0.8	-10
COCCNC(=O)Nc1ccc2nc(-c3cccs3)c(-c3cccs3)nc2c1	27	22	1	-8	30	0.7	.
CC(/C=N/n1c(-c2cc(C)[nH]n2)n[nH]c1=S)=C\c1ccco1	.	.	.	43	.	.	.
NS(=O)(=O)c1cccc(NC(=O)C(Cc2ccccc2)NC(=O)c2ccccc2)c1 (stereo not given)	.	.	.	20	.	.	.
C1CCN(CCC2CCCCN2)CC1 (stereo not given)	.	.	.	-8	.	.	.
O=C(NCCc1ccc(F)cc1)c1cc(=O)c2ccccc2o1	3	3	-1	7	14	0.9	.
Cc1cccc(-n2c(SCc3cc(=O)n4ccsc4n3)nc3ccccc32)c1	92*	-6	2	53	18	0.8	-13
COc1ccc2c(C)cc(SCC(=O)Nc3nsc(-c4ccc(C)cc4)n3)nc2c1	1	10	0	-3	21	0.8	.
COc1cc(C)c(C)cc1S(=O)(=O)NC1CC(C)(C)NC(C)(C)C1	.	.	.	6	.	.	.
COC(=O)c1cccc(NS(=O)(=O)c2ccc(OC)c(OC)c2)c1C	-1	8	0	-34	11	0.9	.
CN(C)CCOc1ccccc1Cc1ccccc1	100*	9	1	-7	15	0.8	89*
COC(=O)[C@@H]1CC[C@H](C)[C@@H](c2ccc(C)cc2)N1C(=O)c1ccc(/C=N/OCC[C@@H]2C=C[C@H](OC(C)=O)[C@@H](COC(C)=O)O2)cc1	96*	19	0	.	5	0.9	-17
Cc1cc(/C=C2\Sc3ccccc3N2C)cc(C)[n+]1CC1CCCO1 (stereo not given)	101*	-4	0	13	4	1	101*
c1ccc(CN2CCN(C3=Nc4cccc5cccc3c45)CC2)cc1	98*	12	1	23	15	0.9	46
CN(C)c1cc(N/N=C/c2ccc(Cl)cc2)nc(N(C)C)n1	78*	43	0	42	54*	0.5	74*
Cc1ccc(C)c(NC(=O)c2ccc3c(c2)N(Cc2ccc(F)cc2)C(=O)CS3=O)c1 (stereo not given)	3	14	-1	4	-2	1	.
CCCCCCCCC/C(=N\O)c1ccccn1	87*	2	0	-23	10	0.9	5
COc1ccccc1NS(=O)(=O)c1cc(NC(=O)C(C)(C)C)ccc1N1CCOCC1	.	.	.	2	.	.	.
O=C1c2ccccc2-c2onc3ccc(Oc4ccccc4)c1c23	100*	28	0	38	25	0.7	-13
